Data on 16 compounds can be found in ChEMBL document CHEMBL3994673, “Design and Synthesis of Potent and Selective PIM Kinase Inhibitors by Targeting Unique Structure of ATP-Binding Pocket” (ACS Med Chem Lett, 2017).

Converted amounts (≈) assume the structure as drawn. Where only a bound is given, the exact number is not on record here.

The target in data set [1] is T1, Serine/threonine-protein kinase pim-1 (Homo sapiens, UniProt P11309). In words: Inhibition of full length recombinant human N-terminal His-tagged PIM1 (1 to 313 end residues) expressed in baculovirus infected sf21 cells using S6K2 peptide as substrate by electrophoretic mobility shift assay. A general note: In EMSA bound probe runs differently from free probe, usually more slowly.

A further data set has as its target hERG (KCNH2) (Homo sapiens, UniProt Q12809). Put plainly: Inhibition of human ERG expressed in CHO cells at 10 uM by patch clamp method relative to control. The data set is classed as cell-based. The following applies: CHO cells expressing human ERG. Put shortly: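 hERG block measured by patch clamp with compound at 10 μM; performed by a contract lab (Cerep).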

The target in data set [2] is Platelet-derived growth factor receptor alpha (Homo sapiens) (UniProt P16234). Put plainly: Inhibition of recombinant human N-terminal GST-tagged PDGFRalpha cytoplasmic domain (550 to 1089 end residues) expressed in baculovirus infected sf21 cells at 200 nM using CSKtide as substrate by electrophoretic mobility shift assay relative to control. Put shortly:
(§1)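 Single-point screen of a 52-kinase panel with compound at 200 nM, read as % inhibition of each kinase; run by a contract lab (Carna Biosciences).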

The target in data set [3] is T2, Serine/threonine-protein kinase pim-3 (Homo sapiens, UniProt Q86V86). In words: Inhibition of full length recombinant human N-terminal GST-tagged PIM3 (1 to 326 end residues) expressed in baculovirus infected sf21 cells at 200 nM using S6K2 peptide as substrate by electrophoretic mobility shift assay relative to control. The gist of the method: as §1
Data set [4] is described as follows: Permeability in human Caco2 cells at 10 uM. The data set is classed as ADME, cell-based. The following applies: Caco-2, read-out: permeability. Put shortly: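 Caco-2 monolayer permeability measured with compound at 10 μM, reported in units of 10–6 cm/s; performed by a contract lab (Cerep).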
(Caco-2 cells form a polarised layer with tight junctions and transporters.)

For data set [5], the target named is T3, Serine/threonine-protein kinase pim-2 (Homo sapiens, UniProt Q9P1W9). Put plainly: Inhibition of full length recombinant human N-terminal GST-tagged PIM2 (1 to 311 residues) expressed in baculovirus infected sf21 cells using S6K2 peptide as substrate by electrophoretic mobility shift assay.
Data set [6] addresses Death-associated protein kinase 1 (Homo sapiens) (UniProt P53355). Put plainly: Inhibition of recombinant human N-terminal GST-tagged DAPK1 catalytic domain (1 to 289 residues) expressed in baculovirus infected sf21 cells at 200 nM using DAPK1tide as substrate by electrophoretic mobility shift assay relative to control. The gist of the method: as §1
Data set [7] concerns the target T1, Serine/threonine-protein kinase pim-1. In words: Inhibition of full length recombinant human N-terminal His-tagged PIM1 (1 to 313 end residues) expressed in baculovirus infected sf21 cells at 200 nM using S6K2 peptide as substrate by electrophoretic mobility shift assay relative to control. Put shortly:
as §1

The target in data set [8] is T4, Serine/threonine-protein kinase D2 (Homo sapiens) (UniProt Q9BZL6).
T4 sequence (whole entry): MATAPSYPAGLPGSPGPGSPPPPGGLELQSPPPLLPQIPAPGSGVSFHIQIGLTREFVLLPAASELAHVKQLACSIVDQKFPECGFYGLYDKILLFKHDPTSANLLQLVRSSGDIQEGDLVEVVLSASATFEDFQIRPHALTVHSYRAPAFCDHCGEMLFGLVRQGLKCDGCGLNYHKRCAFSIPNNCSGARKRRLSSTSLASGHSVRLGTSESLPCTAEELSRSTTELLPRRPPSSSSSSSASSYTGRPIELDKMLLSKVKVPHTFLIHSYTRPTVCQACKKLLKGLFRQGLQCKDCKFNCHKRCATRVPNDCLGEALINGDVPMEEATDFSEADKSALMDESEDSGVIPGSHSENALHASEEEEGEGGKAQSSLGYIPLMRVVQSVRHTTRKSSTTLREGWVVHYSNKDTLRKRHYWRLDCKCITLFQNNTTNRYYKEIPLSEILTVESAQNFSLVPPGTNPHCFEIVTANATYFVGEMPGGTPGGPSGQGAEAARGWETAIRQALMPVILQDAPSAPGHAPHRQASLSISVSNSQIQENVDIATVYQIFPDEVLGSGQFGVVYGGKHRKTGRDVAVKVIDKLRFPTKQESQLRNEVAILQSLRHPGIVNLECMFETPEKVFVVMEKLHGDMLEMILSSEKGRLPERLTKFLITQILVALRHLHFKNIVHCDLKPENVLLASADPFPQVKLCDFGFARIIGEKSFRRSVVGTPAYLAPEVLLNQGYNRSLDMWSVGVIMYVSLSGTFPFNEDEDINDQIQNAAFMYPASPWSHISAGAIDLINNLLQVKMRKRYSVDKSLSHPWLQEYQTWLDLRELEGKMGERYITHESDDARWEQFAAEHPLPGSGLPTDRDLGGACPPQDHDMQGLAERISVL
In words: Inhibition of full length recombinant human N-terminal GST-tagged PKD2 (1 to 878 end residues) expressed in baculovirus infected sf21 cells at 200 nM using GS peptide as substrate by electrophoretic mobility shift assay relative to control. The gist of the method:
as §1

A short description of data set [9]: Growth inhibition of human MOLM16 cells after 72 hrs by CCK8 assay. Format: functional, cell-based. Conditions: MOLM16, 72 h. (Tetrazolium dyes change colour on reduction, which living cells bring about.)
Another data set has as its system WI-38. Put plainly: Growth inhibition of human WI38 cells after 48 hrs by CCK8 assay. The data set is classed as cell-based. The following applies: WI-38, 48 h. Put shortly:
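Cells incubated with compound for 48 h for growth inhibition.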

Data set [10] is described as follows: Stability in mouse liver microsomes assessed as parent compound remaining at 1 uM after 1 hr. Format: ADME, microsome. Conditions: read-out: Stability. Put shortly: (§2)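 Compound at 1 μM incubated with liver microsomes (0.3 mg/mL protein) at 37 °C for 1 h; value is percent of parent remaining. Performed by a contract lab (Cerep).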
For data set [11], the target named is T3, Serine/threonine-protein kinase pim-2. In words: Inhibition of full length recombinant human N-terminal GST-tagged PIM2 (1 to 311 residues) expressed in baculovirus infected sf21 cells at 200 nM using S6K2 peptide as substrate by electrophoretic mobility shift assay relative to control. The gist of the method:
as §1

A short description of data set [12]: Stability in human liver microsomes assessed as parent compound remaining at 1 uM after 1 hr. The data set is classed as ADME, microsome. The following applies: read-out: Stability. The gist of the method:
as §2

For data set [13], the target named is T1, Serine/threonine-protein kinase pim-1. Put plainly: Inhibition of PIM1 (unknown origin) using 5-FAM-RSRHSSYPAGT-CONH2 as substrate after 2 hrs by electrophoretic mobility shift assay.
Data set [14] in a line: Aqueous solubility of the compound in pH 7.4 PBS by HPLC-UV method. Format: physicochemical. The gist of the method: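 Tested in PBS pH 7.4 with a final DMSO concentration of 2%; performed by a contract lab (Cerep).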
Data set [15] has as its target T2, Serine/threonine-protein kinase pim-3. In words: Inhibition of full length recombinant human N-terminal GST-tagged PIM3 (1 to 326 end residues) expressed in baculovirus infected sf21 cells using S6K2 peptide as substrate by electrophoretic mobility shift assay.
Data set [16] has as its target Rho-associated protein kinase 1 (Homo sapiens) (UniProt Q13464). In words: Inhibition of recombinant human N-terminal GST-tagged ROCK1 catalytic domain (1 to 477 residues) expressed in baculovirus infected sf21 cells at 200 nM using LIMKtide as substrate by electrophoretic mobility shift assay relative to control. Put shortly:
as §1

For data set [17], the target named is Protein kinase C alpha type (Homo sapiens) (UniProt P17252). In words: Inhibition of full length recombinant human N-terminal GST-tagged PKCalpha (1 to 672 residues) expressed in baculovirus infected sf21 cells at 200 nM using PKC peptide as substrate by electrophoretic mobility shift assay relative to control. The gist of the method:
as §1

For `O=C1/C(=C/c2c[nH]c3nc(Cl)ccc23)Oc2c1ccc(O)c2CN1CCNCC1`, the IC50 (as a rule, the midpoint of a concentration-inhibition curve) is 1.3 nM in data set [1]; 140 nM in data set [5]; 200 nM in data set [9]; more than 10 µM with WI-38; 1.4 nM in data set [13]; 0.88 nM in [15]. In addition, the inhibition – broadly, the percentage by which the read-out fell short of the control – at 10 µM on hERG (KCNH2) amounted to 30%. Also, the inhibition in [2] was 63%; in [3], more than 99%; in [6], 57%; in data set [7] it was 99%; in data set [8] it was 30%; in data set [11] it was 58%. Also, the Papp at 10 µM in data set [4] is 1.7 ×10⁻⁶ cm/s. For the same compound, the remaining at 1 h, 1 µM in data set [10] was determined as 63%; in data set [12] it was 82%. Besides, the concentration in solution in data set [14] (solubility) was 130 µM (≈ 53.4 µg/mL).

With `COc1ccc2c(c1CN1CCNCC1)O/C(=C\c1c[nH]c3ncccc13)C2=O`, the inhibition in [16] is more than 75%; in data set [3], more than 50%; in [7], more than 50%; in data set [17] it was more than 75%. On hERG (KCNH2), this compound had an inhibition at 10 µM of 19%. Moreover, the Papp at 10 µM in data set [4] was found to be 2.1 ×10⁻⁶ cm/s. For the same compound, the values for the IC50 in data set [5] and in [13] were 390 nM and 0.84 nM, respectively. The remaining at 1 h, 1 µM came to 72% in [10] and 90% in data set [12]. In addition, the solubility (usually the concentration that dissolves in the medium under given conditions) in [14] was not below 200 µM.

For `CCc1ccc2c(/C=C3\Oc4c(ccc(O)c4CN4CCNCC4)C3=O)c[nH]c2n1`, the IC50 in [13] turned out to be 16 nM.

In the case of `O=C1/C(=C/c2c[nH]c3ncccc23)Oc2c1ccc(O)c2CN1CCNCC1`, the half-maximal inhibitory concentration (IC50) was found to be 420 nM in data set [5] and 2 nM in [13].

`COc1ccc2c(c1CN1CCNCC1)O/C(=C\c1n[nH]c3ccccc13)C2=O`: the Papp at 10 µM in data set [4] came out at 0.89 ×10⁻⁶ cm/s. Further, the remaining at 1 h, 1 µM in [10] was determined as 83%; in data set [12], 68%.

In the case of `CN1CCC(CNc2ccc3ncc(-c4cccc(OC(F)(F)F)c4)n3n2)CC1` [SGI-1776], the IC50 in [9] is 600 nM; with WI-38, 1.7 µM.

On to `CCc1ccc2c(/C=C3\Oc4c(ccc(OC)c4CN4CCNCC4)C3=O)c[nH]c2n1`, for which the inhibition in data set [16] came to 50%; in data set [6] it was 77%; in [17], 10%; in data set [8], 90%; in [11] it was 23%. The 50% inhibitory concentration (IC50) in data set [5] was found to be 290 nM; in data set [13], 1.1 nM.

For `Cc1ccc2c(/C=C3\Oc4c(ccc(O)c4CN4CCNCC4)C3=O)c[nH]c2n1`, the IC50 came to 510 nM in [5] and 3.8 nM in [13].

Regarding `O=C1/C(=C/c2c[nH]c3nc(F)ccc23)Oc2c1ccc(O)c2CN1CCNCC1`, the 50% inhibitory concentration (IC50) in data set [13] worked out at 1.8 nM.

As for `COc1ccc2c(c1CN1CCNCC1)O/C(=C\c1c[nH]c3nc(C)ccc13)C2=O`, the inhibition in data set [16] was 50%; in data set [6], 91%; in data set [17], 10%; in [11] it was 25%. Further, on hERG (KCNH2), testing at 10 µM gave an inhibition of 14%. For the same compound, the Papp at 10 µM in [4] came to 0.13 ×10⁻⁶ cm/s. In addition, the IC50 in data set [5] was 300 nM; in data set [13], 0.64 nM. Moreover, the remaining at 1 h, 1 µM was determined as 69% in data set [10] and 74% in data set [12]. The compound further yielded a solubility in data set [14] of 130 µM (≈ 52.6 µg/mL).

As for `CCCCc1ccc2c(/C=C3\Oc4c(ccc(OC)c4CN4CCNCC4)C3=O)c[nH]c2n1`, in [13], the concentration for half-maximal inhibition (IC50) came to 2.1 nM.

As to `COc1ccc2c(c1CN1CCNCC1)O/C(=C\c1c[nH]c3nc(Cl)ccc13)C2=O`, the concentration for half-maximal inhibition (IC50) is 0.49 nM in [1], 140 nM in [5], 0.41 nM in [13] and 0.4 nM in data set [15]. At hERG (KCNH2), this compound had an inhibition at 10 µM of 22%. The inhibition in data set [2] was 61%; in [3], more than 99%; in [6], 80%; in [7] it was 99%; in [8] it was 62%; in data set [11] it was 41%. In data set [4], the Papp at 10 µM turned out to be 0.31 ×10⁻⁶ cm/s. Moreover, the remaining at 1 h, 1 µM in data set [10] was 58%; in [12] it was 82%. In addition, the solubility in data set [14] amounted to 21 µM (≈ 8.92 µg/mL).

`N[C@@H]1CCCN(c2c(/C=C3\SC(=O)NC3=O)cccc2-c2ccccc2)C1`: the results for the 50% inhibitory concentration (IC50) (in data set [9]; in the data set on WI-38) were 12 nM and more than 10 µM, respectively.

Turning to `CCCc1ccc2c(/C=C3\Oc4c(ccc(OC)c4CN4CCNCC4)C3=O)c[nH]c2n1`, the IC50 in [13] was 4.5 nM.

On to `COc1ccc2c(c1CN1CCNCC1)O/C(=C\c1c[nH]c3nc(F)ccc13)C2=O`, for which the inhibition in data set [16] stood at 94%; in data set [2], 79%; in [6], 97%; in data set [8] it was 59%. Besides, the IC50 in data set [13] was 0.28 nM.

For the compound `COc1ccc2c(c1CN1CCNCC1)O/C(=C\c1c[nH]c3nc(-c4ccccc4)ccc13)C2=O`, the IC50 in data set [13] worked out at 16 nM.
